An excerpt weighted towards active compounds, which were near 1% of everything screened.
INS-1E GSIS act = primary screen for activators of insulin secretion dependent on glucose, INS-1E cells, GLuc reporter luminescence. actives 0.61% (n = 370,000). INS-1E GLuc reporter insulin secretion, 2-3 h. activation, % at 16.6 µM;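 active means lowest replicate activation of at least 40%, so every replicate reaches that level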
Xi reactivation = reactivates the inactive X chromosome in mouse fibroblasts; XiGFP mouse fibroblasts, % GFP-positive cells imaging, 3 d; cells co-treated with 5-aza-dC sensitizer; scaled so ellipticine positive control = 100%; actives 0.055% (n = 360,000); AID 743238; activation, % at 7.58 µM;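 active means mean normalized replicate activation at least 10% and every replicate at or above 10%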
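System: SV40-immortalized XiGFP fibroblast cells, line 68-5-11 / Incubation: 3-day compound exposure, then 15 min fixation at room temperature / Compound: single concentration per compound, delivered by pin transfer / Buffer or medium: DMEM plus 5-aza-dC sensitizer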
GAA850 FXN act = activators of GAA850 frataxin (FXN) promoter; HEK293 lucGAA850 FXN promoter luciferase reporter, 24 h; percent of 10 µM SAHA response; activation, % at 6 µM; actives 0.56% (n = 360,000);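 active means activation above the average of all compounds screened plus 3 SD, cutoff fixed separately per campaign, cut at about 7.5% in these data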
CaV13 ICDI inh = Primary screen for inhibitors of IQ motif and Ca2+-dependent inactivation inhibitor domain binding in CACNA1D, Förster resonance energy transfer in living cells, …. HEK cells, CFP/YFP FRET ICDI-IQ, plate reader, 10 min; percent FRET-ratio fall versus neutral wells. inhibition, % at 12.3 µM. actives 0.098% (n = 340,000). AID 743397;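 active means mean replicate inhibition of at least 30% and at least 1% of replicates passing that level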
A number is an active result; – = inactive; · = not tested or not shown; + = active, no number.

SMILES	INS-1E GSIS act	Xi reactivation	GAA850 FXN act	CaV13 ICDI inh
CC(C)CC#Cc1ccc2c(c1)O[C@@H](CN(C)Cc1cccc(F)c1)[C@H](C)CN([C@@H](C)CO)S2(=O)=O	95	–	·	·
COCCN(C(=O)c1ccc2c(c1)C(=O)N(c1ccccc1Cl)C2=O)c1c(N)n(CC(C)C)c(=O)[nH]c1=O	–	142	–	–
CCN1CCc2c(sc(NC(=S)NC(=O)c3ccco3)c2C(N)=O)C1	–	–	–	–
O=C(NN1C(=O)C2C3C=CC(O3)C2C1=O)c1cccc(Br)c1 (configuration not stated)	78	–	–	–
OC(c1ccccc1)(c1ccccc1)C1CCN(CCCOc2ccc(-c3ccc(F)cc3F)cc2)CC1	249.3	–	·	–
CCCN(CCC)C1Sc2ccc(C(=O)OC)cc2NC1=O (configuration not stated)	–	·	–	–
COc1cc(/C=N\NS(=O)(=O)c2ccccc2)cc(OC)c1OC	–	–	–	–
NC(=O)c1c(NC(=O)c2ccccc2)sc2c1CCN(Cc1ccccc1)C2	–	44	–	+
CC(C)C#Cc1cnc2c(c1)C(=O)N([C@H](C)CO)C[C@@H](C)[C@H](CN(C)S(=O)(=O)c1cn(C)cn1)O2	–	–	·	·
CCCc1nc2n[nH]c(N)c2c2c1COC(C)(C)C2	49	·	–	·
Cc1ccc2nc3c(cc(C(N)=S)c(=N)n3CCCOC(C)C)c(=O)n2c1	·	·	–	34
O=C1CC(Sc2nnc(-c3ccccc3)o2)C(=O)N1c1ccccc1 (configuration not stated)	86.5	·	–	–
CC(=O)N(C)c1ccc(OCC(O)Cn2c(C)nc3ccccc32)cc1 (configuration not stated)	–	–	–	–
C[C@H]1CN([C@@H](C)CO)C(=O)c2cccc(NS(=O)(=O)c3ccccc3)c2O[C@H]1CN(C)Cc1ccccc1	–	–	·	·
Cc1ccc(-c2nc(=S)c3c(n2Cc2ccco2)CC(C)(C)OC3)cc1	·	·	7.6	·
Cc1ccc(C(=O)Nc2cccc(C(=O)N/N=C/c3ccc(F)cc3)c2)cc1	101	–	–	–
COc1ccc(CCNC(=O)COC(=O)CSc2ccc(C(N)=O)cc2[N+](=O)[O-])cc1OC	46.0	–	–	–
Cc1ccc(S(=O)(=O)Nc2ccc3c(c2)CC(=O)N([C@H](C)CO)C[C@H](C)[C@H](CN(C)C(=O)Nc2ccccc2)O3)cc1	–	–	·	·
CCCCNC(=O)c1cc2c(=O)n3cccc(C)c3nc2n(Cc2ccncc2)c1=N	–	·	–	–
O=C(Nc1ncn[nH]1)c1ccc(Cl)c(Cl)c1	44.0	–	–	·
C/C(=N\NC(=O)c1ccc(N2CCCC2=O)cc1)c1ccccc1	–	–	–	–
CCNC(=O)[C@@H]1[C@@H](CO)[C@@H]2Cn3c(ccc(-c4cccc(OC)c4)c3=O)[C@@H]2N1C(=O)NC(C)C	–	–	·	·
O=C(O)CSc1nc2sc3c(c2c(=O)n1-c1ccccc1)CCC3	–	–	–	–
Cc1ccc(Cn2ccsc2=NC(=O)CCl)cc1	63	–	–	·
C#Cc1cccc(-n2nnc(C(=O)OC)c2-c2ccccc2)c1	40.3	–	–	–
SMILES	INS-1E GSIS act	Xi reactivation	GAA850 FXN act	CaV13 ICDI inh
COCCn1c(=O)[nH]c2cc(C(=O)Nc3cc(OC)c(OC)c(OC)c3)ccc2c1=O	47	–	–	–
COc1ccc(S(=O)(=O)Nc2ccc3c(c2)C(=O)N([C@H](C)CO)C[C@@H](C)[C@H](CN(C)C(=O)Nc2cccc4ccccc24)OCCCC[C@@H](C)O3)cc1	–	–	·	·
CNC[C@@H]1Oc2c(N)cccc2C(=O)N(C)C[C@@H]1C	–	–	·	·
C[C@@H]1CN([C@@H](C)CO)C(=O)c2cc(NC(=O)c3ccccc3)ccc2O[C@@H](C)CCCCO[C@@H]1CN(C)C(=O)C1CCCCC1	–	–	·	·
CC(C)c1ccc(/C=C2\Oc3c(ccc(O)c3CN3CCN(C)CC3)C2=O)cc1	–	–	–	+
CC/C(C)=N\Nc1nc(-c2cc3cc(OC)ccc3oc2=O)cs1	·	–	–	+
c1nc(Nc2ccc(N3CCOCC3)cc2)c2ccsc2n1	–	–	–	–
COCC(=O)Nc1ccc2c(c1)OC[C@H](C)N(Cc1ccccc1OC)C[C@H](C)[C@H](OC)CN(C)C2=O	–	–	·	·
COc1ccccc1N(C)c1cc2c(c3c1ccn3C)C1CCC2C1 (configuration not stated)	–	12	·	–
CNS(=O)(=O)c1cccc(C(=O)OCc2csc(-c3ccccc3)n2)c1	–	·	–	–
CCOc1ccc(CCNC(=O)COC(=O)/C=C/c2ccccc2OC)cc1OCC	47	–	–	·
Fc1ccccc1-c1ccc(/C=N/Nc2nc3ccccc3[nH]2)o1	–	–	–	54
CN(C)CCCNC(=O)[C@@H]1[C@@H](CO)[C@@H]2Cn3c(ccc(-c4ccccc4)c3=O)[C@H]1N2C(=O)CC1CC1	–	–	·	·

Screening data: PubChem, several laboratories
